The source of these data is ChEMBL document CHEMBL1153543, “Discovery of novel protease activated receptors 1 antagonists with potent antithrombotic activity in vivo” (J Med Chem, 2009).

Series [1] deals with CHO. Kind of series: Inhibition of SFLLR-NH2-induced calcium release in CHO cells at 10 uM treated prior to SFLLR-NH2 challenge […] by FLIPR assay. The series is classed as functional. Conditions: Cricetulus griseus. Summed up:
(§1)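 FLIPR fluorescence assay in CHO cells. Calcium release is evoked by 1 μM SFLLR-NH₂, the PAR1-selective agonist peptide. Compound effect is given as % inhibition at 10 μM or, for competitive antagonists, as a calculated pA₂.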

Series [2] has as its target T1, Proteinase-activated receptor 4 (Homo sapiens) (UniProt Q96RI0).
T1 sequence (whole entry): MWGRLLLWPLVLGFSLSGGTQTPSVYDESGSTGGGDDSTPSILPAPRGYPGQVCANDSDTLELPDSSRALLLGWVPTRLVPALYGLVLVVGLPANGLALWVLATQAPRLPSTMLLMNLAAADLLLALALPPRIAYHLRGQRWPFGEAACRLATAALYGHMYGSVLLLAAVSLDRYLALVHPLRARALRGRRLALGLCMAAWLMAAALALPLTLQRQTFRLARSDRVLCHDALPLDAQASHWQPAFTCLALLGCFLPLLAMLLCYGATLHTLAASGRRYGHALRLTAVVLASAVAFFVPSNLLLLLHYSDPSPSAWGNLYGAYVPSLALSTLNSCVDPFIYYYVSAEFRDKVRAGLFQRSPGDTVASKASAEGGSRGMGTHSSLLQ
In words: Antagonist activity at PAR4 expressed in Cos7 cells assessed as AYPGKF-mediated SRE-luciferase activity. The class given is functional, cell-based. As to conditions: COS-7.

The nature of series [3]: Selectivity for PAR1 to PAR4.
Series [4] is described as follows: Solubility in water. The series is classed as physicochemical. Summed up: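 Aqueous solubility was determined on the hydrochloride salt and expressed in mg/mL.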
Series [5] addresses T2, Proteinase-activated receptor 1 (Homo sapiens) (UniProt P25116).
T2 sequence (whole entry): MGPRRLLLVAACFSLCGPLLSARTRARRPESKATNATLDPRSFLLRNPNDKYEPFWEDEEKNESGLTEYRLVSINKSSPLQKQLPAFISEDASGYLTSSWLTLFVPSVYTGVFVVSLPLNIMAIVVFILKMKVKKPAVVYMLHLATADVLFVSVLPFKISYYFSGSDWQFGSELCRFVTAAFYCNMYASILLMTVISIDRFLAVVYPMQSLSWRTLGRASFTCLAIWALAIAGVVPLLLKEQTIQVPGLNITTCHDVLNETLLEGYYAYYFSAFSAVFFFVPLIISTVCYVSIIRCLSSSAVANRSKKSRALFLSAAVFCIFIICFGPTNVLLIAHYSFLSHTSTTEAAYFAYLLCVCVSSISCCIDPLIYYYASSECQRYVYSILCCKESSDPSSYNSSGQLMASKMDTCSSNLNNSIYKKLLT
In words: Antagonist activity at PAR1 expressed in Cos7 cells assessed as SFLLR-mediated SRE-luciferase activity. The class given is functional, cell-based. As to conditions: COS-7.

Series [6] can be described thus: Clearance in rat. The class given is ADME, organism-based. Conditions: in vivo. Summed up: (§2)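 Rat pharmacokinetic parameters were determined on the hydrochloride salt of each compound.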
Series [7] deals with Rattus norvegicus. In words: Increase in occlusion time of arteriovenous shunt in Crl: OFA Sprague-Dawley rat at 1.25 mg/kg, iv. The series is classed as functional. Summed up: (§3)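 Anesthetized rats; extracorporeal shunt from left carotid artery to right jugular vein, silk thread in the central portion as thrombogenic substrate. A thermal microprobe on the central shunt section gives time to occlusion, seen as a sharp temperature drop. Compound given iv at 1.25 mg/kg or orally at 40 mg/kg. Result expressed as % increase in occlusion time.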

Another series has as its system Platelet. Kind of series: Inhibition of SFLLR-induced human platelet aggregation. The class given is functional.
Series [8] in a line: Selectivity for PAR1 to PAR2.
Series [9] is described as follows: Oral bioavailability in rat. The series is classed as ADME, organism-based. As to conditions: in vivo. Summed up: as §2
Series [10] relates to Rattus norvegicus. In words: Increase in occlusion time of arteriovenous shunt in Crl; OFA Sprague-Dawley rat at 40 mg/kg, po. The series is classed as functional. Summed up: as §3
The nature of series [11]: Half life in rat plasma at 1 mg/kg, iv and 5 mg/kg, po. The series is classed as ADME, organism-based. Summed up: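 Plasma half-life was measured in male rats dosed iv at 1 mg/kg and po at 5 mg/kg. The value is the mean over three rats.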
Series [12] addresses Proteinase-activated receptor 2 (Homo sapiens) (UniProt P55085). Kind of series: Antagonist activity at PAR2 expressed in Cos7 cells assessed as SLIGRl-mediated SRE-luciferase activity. The series is classed as functional, cell-based. As to conditions: COS-7.
Series [13] deals with CHO. In words: Inhibition of SFLLR-NH2-induced calcium release in CHO cells treated prior to SFLLR-NH2 challenge […] by FLIPR assay. The class given is functional, cell-based. As to conditions: Cricetulus griseus, read-out: pA2 (converted). Summed up:
as §1

Converted amounts (≈) assume the structure as drawn.

Proteinase-activated receptor 2 (Homo sapiens), sequence (P55085 whole entry): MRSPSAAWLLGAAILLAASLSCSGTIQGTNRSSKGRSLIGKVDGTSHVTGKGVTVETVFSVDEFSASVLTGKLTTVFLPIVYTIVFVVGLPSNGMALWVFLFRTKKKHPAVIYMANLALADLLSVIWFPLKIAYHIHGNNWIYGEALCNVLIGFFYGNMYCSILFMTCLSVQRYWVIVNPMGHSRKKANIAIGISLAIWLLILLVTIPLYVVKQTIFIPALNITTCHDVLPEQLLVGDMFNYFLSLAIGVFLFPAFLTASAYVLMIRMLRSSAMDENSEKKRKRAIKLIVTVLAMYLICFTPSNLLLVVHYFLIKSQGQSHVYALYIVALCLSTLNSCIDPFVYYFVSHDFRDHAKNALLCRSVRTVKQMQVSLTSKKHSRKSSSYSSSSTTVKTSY

As a reminder, the inhibition is the change of the read-out against control, counted positive when it falls. On to `O=C(/C=C/c1ccccc1[N+](=O)[O-])N1CCN(C(=O)C2CCCCCC2)CC1`, for which the inhibition at 10 µM in the series on CHO [1] was determined as 99.9%.
As for `N#Cc1ccccc1/C=C/C(=O)N1CCN(Cc2ccc(F)cc2)CC1`, the inhibition at 10 µM in the series with CHO [1] turned out to be 85.4%.
On the same count and under the same terms, under `O=C(/C=C/c1ccccc1[N+](=O)[O-])N1CCC(NCc2ccc(F)cc2)CC1` stands 0%.
The same measure, in the same setting: under `O=C(CCc1ccccc1[N+](=O)[O-])N1CCN(Cc2ccc(F)cc2)CC1` stands 45.3%; under `Cc1cccc(CN2CCN(C(=O)/C=C/c3ccccc3[N+](=O)[O-])CC2)c1`, 72.4%.
As a reminder, the pKb is −log10 of the Kb, conventionally taken in molar units. What is called solubility is the dissolved amount per volume that the medium holds. Low values mean a poorly soluble substance, high ones a readily soluble substance. What is called clearance is the volume of plasma or blood freed of the substance per unit of time. Low readings indicate a low capacity for elimination, high ones a high capacity for elimination. As usually defined, the bioavailability is dose-corrected exposure relative to a reference, in per cent. The low end stands for little systemic uptake, the high end for much systemic uptake. Usually half-life stands for the time in which the quantity being followed falls by half. Read a high half-life as slow loss. `O=C(/C=C/c1ccccc1Cl)N1CCN(Cc2ccc(F)cc2)CC1`: the pKb in [2] stood at 4.91; in series [5], 5.55; with Platelet it was 5.52; in [12], 4.45. Further, the Selectivity ratio in series [3] was 5; in [8], 15. The same compound registered a solubility in series [4] of 1700 µg/mL (≈ 4.74 mM). Also, the clearance in [6] is 40 mL/min/kg. Also, the Activity with Rattus norvegicus [7] worked out at 28%; with Rattus norvegicus [10] it was 59%. Besides, the bioavailability in series [9] worked out at 43%. This compound also returned a half-life in [11] of 2.17 h. The inhibition at 10 µM in the series with CHO [1] worked out at 92.8%. Besides, the Kb with CHO [13] is 214 nM.
As to `O=C(/C=C/c1ccccc1[N+](=O)[O-])N1CCN(Cc2ccncc2)CC1`, in the series with CHO [1], the inhibition at 10 µM is 0%.
As to `N#Cc1ccc(N2CCN(C(=O)/C=C/c3ccccc3[N+](=O)[O-])CC2)cc1`, the inhibition at 10 µM in the series on CHO [1] was determined as 18.8%.
The same measure, in the same setting: under `Cc1ccc(CN2CCN(C(=O)/C=C/c3c(F)cccc3F)CC2)cc1C` stands 65.3%.
As to `N#Cc1ccccc1/C=C/C(=O)N1CCN(C(=O)C2CCCCCC2)CC1`, the Activity with Rattus norvegicus [7] is given as 19%. In the series on Platelet, this compound yielded a negative-log Kb (pKb) of 5.17. In addition, in the series on CHO [1], the inhibition at 10 µM was determined as 92.6%. Also, the Kb in the series on CHO [13] is 87.1 nM.
Turning to `O=C(/C=C/C=C/c1ccccc1[N+](=O)[O-])N1CCN(Cc2ccc(F)cc2)CC1`, in the series on CHO [1], the inhibition at 10 µM is 59.4%.
For `O=C(/C=C/C=C/c1ccccc1[N+](=O)[O-])N1CCN(C2CCCC2)CC1`, the values for the Activity in the series on Rattus norvegicus [7] and in the series on Rattus norvegicus [10] were 44% and 7%, respectively. This compound returned a pKb with Platelet of 5.5. Moreover, the inhibition at 10 µM in the series on CHO [1] came to 91.7%. Besides, the Kb with CHO [13] is 69.2 nM.
On to `Cc1cccc(CN2CCN(C(=O)/C=C/c3c(F)cccc3F)CC2)c1`, for which, in the series on CHO [1], the inhibition at 10 µM was determined as 86.2%.
Regarding `O=C(/C=C/c1ccccc1[N+](=O)[O-])N1CCN(Cc2ccc(F)cc2)CC1`, the inhibition at 10 µM in the series on CHO [1] was 88.6%.
The same measure, in the same setting: under `O=C(/C=C/c1c(F)cccc1F)N1CCN(Cc2ccc(F)c(F)c2)CC1` stands 73.1%; under `O=C(C#Cc1ccccc1[N+](=O)[O-])N1CCN(Cc2ccc(F)cc2)CC1`, 28.6%; under `O=C(/C=C/c1ccccc1Cl)C1CCN(Cc2ccc(F)cc2)CC1`, 15.8%.
The same measure, in the same setting: next, `O=C(/C=C/C=C/c1ccccc1Cl)N1CCCN(Cc2ccc(F)cc2)CC1`: 37.8%.
Turning to `CCOc1cc2c(cc1C(=O)NC)C(=N)N(CC(=O)c1cc(C(C)(C)C)c(O)c(C(C)(C)C)c1)C2`, the Activity with Rattus norvegicus [7] is 27%; in the series with Rattus norvegicus [10], 43%. In the series with Platelet, this compound registered a pKb of 8.18. In the series with CHO [13], the Kb was 141 nM.
Turning to `O=C(/C=C/c1ccccc1[N+](=O)[O-])N1CCN(c2cccc(Cl)c2)CC1`, in the series on CHO [1], the inhibition at 10 µM was 97.1%.
With `O=C(/C=C/C=C/c1ccccc1[N+](=O)[O-])N1CCN(c2ccccc2)CC1`, the Activity in the series on Rattus norvegicus [7] stood at 3%. The pKb with Platelet stood at 5.65. The inhibition at 10 µM in the series with CHO [1] stood at 100%. Further, the Kb in the series on CHO [13] is 58.9 nM.
On to `N#Cc1ccccc1/C=C/C=C/C(=O)N1CCN(c2ccccn2)CC1`, for which the pKb was determined as 4.93 in series [2], 5.6 in series [5], 5.3 in the series on Platelet and 4.39 in [12]. In addition, the Selectivity ratio in [3] is 5; in [8], 15. Further, the solubility in series [4] was determined as 2500 µg/mL (≈ 7.26 mM). This compound also gave a clearance in series [6] of 6 mL/min/kg. Further, the Activity in the series with Rattus norvegicus [7] was 58%; with Rattus norvegicus [10], 54%. The same compound registered a bioavailability in [9] of 42%. The half-life in series [11] is 2.78 h. Moreover, the inhibition at 10 µM in the series on CHO [1] came to 98.7%. For the same compound, the Kb in the series on CHO [13] was 324 nM.
As to `O=C(/C=C/c1ccccc1[N+](=O)[O-])N1CCCN(Cc2ccc(F)cc2)CC1`, the inhibition at 10 µM in the series with CHO [1] worked out at 38.2%.
Same read-out and setting: under `O=C(/C=C/c1ccccc1[N+](=O)[O-])N1CCN(C(=O)NC2CCCCC2)CC1` stands 39.2%; under `O=C(/C=C/c1ccccc1[N+](=O)[O-])N1CCN(S(=O)(=O)c2ccccc2F)CC1`, 0%; under `O=C(/C=C/c1ccccc1Br)N1CCN(Cc2ccc(F)cc2)CC1`, 93.1%.
In the case of `O=C(/C=C/c1c(F)cccc1F)N1CCN(C(=O)C2CCCCCC2)CC1`, the Activity with Rattus norvegicus [7] stood at 14%; with Rattus norvegicus [10], 0%. The inhibition at 10 µM in the series on CHO [1] came out at 98.9%. For the same compound, the Kb in the series on CHO [13] was 214 nM.
For `O=C(/C=C/c1ccccc1[N+](=O)[O-])N1CCN(Cc2ccc(F)cc2)C(=O)C1`, in the series on CHO [1], the inhibition at 10 µM is 26.7%.
With `Nc1ccccc1/C=C/C(=O)N1CCN(Cc2ccc(F)cc2)CC1`, in the series on CHO [1], the inhibition at 10 µM came to 7.4%.
On to `O=C(/C=C/c1ccccc1[N+](=O)[O-])N1CCN(CC2CCCCC2)CC1`, for which, in the series on Rattus norvegicus [7], the Activity stood at 29%. Further, the negative-log Kb (pKb) in the series with Platelet amounted to 5.31. Further, in the series on CHO [1], the inhibition at 10 µM came to 91.5%. In addition, the Kb with CHO [13] was 490 nM.
For `O=C(/C=C/c1cccc(Cl)c1)N1CCN(Cc2ccc(F)cc2)CC1`, in the series on CHO [1], the inhibition at 10 µM came out at 0.7%.
